Laboratory results taken from ChEMBL document CHEMBL3813647, “Discovery of an Orally Active and Liver-Targeted Prodrug of 5-Fluoro-2'-Deoxyuridine for the Treatment of Hepatocellular Carcinoma” (J Med Chem, 2016).

Tests used:
[1] = tested on: Plasma; experiment: (§1) AUC (infinity) in Sprague-Dawley rat plasma assessed as (S)-2-((R)-(((2R,3S,5R)-5-(5-fluoro-2,4-dioxo-3,4-dihydropyrimidin-1(2H)-yl)-3-hydroxytetrahydrofuran-2-yl)methoxy)(2-methylbenzyloxy)phosphorylamino)propanoate formation at 52.17 mg/kg administered through oral gavage measured up to 24 hrs by HPLC-MS/MS analysis; type: ADME, organism-based; parameters: dose 52.17 mg/kg, time infinity, route oral; details: in vivo
How it was run: (§2)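 Male Sprague-Dawley rats (220 ± 20 g), single gavage of 0.096 mmol/kg. FDUR was dosed in H2O; the prodrugs were dosed in 20% hydroxypropyl-β-cyclodextrin. n = 3 per time point, sampled at 0.25–24 h. Plasma (EDTA-K2, cardiac puncture) and freeze-clamped liver were homogenized in 20 mM EDTA-K2/70% MeOH. Analytes measured by HPLC-MS/MS in ESI negative mode.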

[2] = tested on: Liver; experiment: as §1, with “Cmax” for “AUC (infinity)”, “liver” for “plasma”; type: ADME, organism-based; parameters: dose 52.17 mg/kg, route oral; details: in vivo; how it was run: as §2
[3] = tested on: Liver; experiment: AUC (infinity) in Sprague-Dawley rat liver assessed as 5-FU formation at 52.17 mg/kg administered through oral gavage measured up to 24 hrs by HPLC-MS/MS analysis; type: ADME, organism-based; parameters: dose 52.17 mg/kg, route oral, time infinity; details: in vivo; how it was run: as §2
[4] = Ratio of FDUR AUC (infinity) in Sprague-Dawley rat liver to FDUR AUC (infinity) in Sprague-Dawley rat plasma at 52.17 mg/kg administered through oral gavage; type: ADME, organism-based; details: other tissue
[5] = tested on: Liver; experiment: Drug metabolism in Sprague-Dawley rat liver S9 fraction assessed as (S)-2-((R)-(((2R,3S,5R)-5-(5-fluoro-2,4-dioxo-3,4-dihydropyrimidin-1(2H)-yl)-3-hydroxytetrahydrofuran-2-yl)methoxy)(2-methylbenzyloxy)phosphorylamino)propanoate formation at 20 ug/mL after 20 mins by HPLC-MS/MS analysis in absence of NADPH; type: ADME; details: s9, 20 min
How it was run: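 Rat liver S9 (10 mg/mL) incubated with compound at 20 μg/mL. Parent, intermediate A and FdUMP followed over time by HPLC-MS/MS. Negative control run without NADPH.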

[6] = Half life in rat plasma by HPLC analysis; type: ADME, cell-free
How it was run: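 Rat plasma, 37 °C. Compound added from a 2.5 mM stock, sampled at 0–24 h, quenched with MeOH. Analyzed by HPLC-UV at 267 nm (C8 column, MeOH:H2O 68:32). Triplicate samples.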

[7] = Cytotoxicity against human SMMC7721 cells assessed as reduction in cell viability after 72 hrs by MTT assay; type: functional, cell-based; details: SMMC-7721, 72 h
How it was run: (§3)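 Cells in RPMI-1640 with 10% FBS, seeded at 4 × 10³ per well and attached for 24 h. Compound (DMSO ≤0.5% final) added for 72 h at 37 °C, 5% CO2. Viability read by MTT. IC50 set against 0.5% DMSO-treated cells taken as 100% viable. Mean of two independent experiments, each run in triplicate.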

[8] = Cytotoxicity against human LO2 cells assessed as reduction in cell viability after 72 hrs by MTT assay; type: cell-based; details: L02, 72 h; how it was run: as §3
[9] = Half life in dog plasma by HPLC-MS/MS analysis; type: ADME, cell-free, Canis lupus familiaris
How it was run: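 Compound at 1 μg/mL final in dog or human plasma, 37 °C. Sampled at 0–24 h and quenched with ice-cold MeOH containing internal standard. Parent measured by LC-MS/MS in ESI negative mode; t1/2 calculated from percent remaining versus 0 h.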

[10] = tested on: H22; experiment: Antitumor activity against mouse H22 cells implanted in KM mouse assessed as tumor growth inhibition at 65 mg/kg administered daily through oral gavage after 8 days; type: functional; details: 192 h
How it was run: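 Syngeneic H22 hepatoma: 2 × 10⁶ cells injected s.c. in the axilla (0.9% saline) of female KM mice, n = 10 per group. From day 2, daily oral gavage for 8 days. Test agent given in 35% PEG400; sorafenib suspended in 0.5% CMC-Na. Tumor weight taken on day 8; inhibition rate calculated versus the vehicle group.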

[11] = tested on: Mus musculus; experiment: Toxicity in KM mouse implanted with mouse H22 cells assessed as body weight level at 65 mg/kg administered daily through oral gavage after 8 days (reference value: 21.7 to 22.3 g); type: organism-based; details: in vivo, 192 h
[12] = tested on: Mus musculus; experiment: Toxicity in KM mouse implanted with mouse H22 cells assessed as body weight level at 260 mg/kg administered daily through oral gavage after 8 days (reference value: 21.7 to 22.3 g); type: organism-based; details: in vivo, 192 h
[13] = tested on: Plasma; experiment: Cmax in Sprague-Dawley rat plasma assessed as FDUR formation at 52.17 mg/kg administered through oral gavage measured up to 24 hrs by HPLC-MS/MS analysis; type: ADME, organism-based; parameters: dose 52.17 mg/kg, route oral; details: in vivo; how it was run: as §2
[14] = tested on: Mus musculus; experiment: Toxicity in KM mouse assessed as damage to kidney at 2 to 3 g/kg, administered through oral gavage after 15 days; details: in vivo, 360 h

Cc1ccccc1CO[P@](=O)(N[C@@H](C)C(=O)OC(C)C)OC[C@H]1O[C@@H](n2cc(F)c(=O)[nH]c2=O)C[C@@H]1O
AUC [1]: 316 ng·h/mL
Cmax [2]: 3673 ng/g
AUC [3]: 257 ng·h/g
Ratio AUC [4]: 59.3
Drug metabolism [5]: metabolite_detected
half-life [6]: < 4.98 min
IC50 [7]: 250 µM
IC50 [8]: 412 µM
half-life [9]: > 24 h
inhibition in vivo at 65 mg/kg [10]: 44.2%
Activity [11]: 25.9 g
Activity [12]: 22.3 g
Cmax [13]: 17 ng/mL
Activity [14]: Non-toxic
